# Screening data as filed in PubChem.
# RGS8-Gao reg = RGS8-Galphao binding modulators, primary screen, biochemical, multiplexed bead flow cytometry; Guanine nucleotide-binding protein G(o) subunit alpha (Homo sapiens), P09471; actives lie on both sides; response (percent of control binding), % at 10 µM; 220,000 compounds, 0.34% hits; AID 1423, 2008; in the data active = response below about 60% or above about 140%; inactive = in between;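 note: Galphao activated as the GDP aluminium fluoride complex binding bead-coupled RGS8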
# Target sequence (P09471 whole entry, looked up): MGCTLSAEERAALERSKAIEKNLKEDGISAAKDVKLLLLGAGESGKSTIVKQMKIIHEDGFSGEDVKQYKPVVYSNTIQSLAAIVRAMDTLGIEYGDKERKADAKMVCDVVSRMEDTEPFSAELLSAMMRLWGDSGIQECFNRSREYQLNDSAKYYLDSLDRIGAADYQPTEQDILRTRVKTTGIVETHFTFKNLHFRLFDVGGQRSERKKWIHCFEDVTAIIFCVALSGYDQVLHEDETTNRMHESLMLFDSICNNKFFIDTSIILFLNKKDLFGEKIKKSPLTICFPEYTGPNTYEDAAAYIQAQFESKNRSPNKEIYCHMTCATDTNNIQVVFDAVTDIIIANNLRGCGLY
# RGS7-Gao reg = RGS7-Galphao binding modulators, primary screen, biochemical, multiplexed bead flow cytometry. AID 1439, 2008. binding response (% of control), % at 10 µM. Guanine nucleotide-binding protein G(o) subunit alpha (Homo sapiens), P09471. actives lie on both sides. 220,000 compounds, 0.35% hits; in the data active = binding response below about 49% or above about 150%; inconclusive = no clear call, values can overlap the other calls; inactive = in between;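 note: fluorescent Galphao held in activated GDP-AlF4 state binding bead-coupled RGS7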
# RGS4-Gao reg = modulators of RGS4 binding to Galphao, primary screen, biochemical, multiplexed bead flow cytometry; Guanine nucleotide-binding protein G(o) subunit alpha (Homo sapiens), P09471; actives lie on both sides; binding response (% of control), % at 10 µM; 220,000 compounds, 0.33% hits; in the data active = binding response below about 49% or above about 150%; inactive = in between;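 note: fluorescent Galphao activated with aluminum fluoride binding bead-coupled RGS4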
# Biofilm kill mix = clotrimazole potentiators killing C. albicans biofilm, primary screen, 4-compound mixtures. 120,000 compounds, 0.02% hits. inhibition, % at 7.6 µM. C. albicans biofilm persisters + clotrimazole, fluorescence viability; primary screen in compound mixtures of four per well. AID 1242, 2008;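 active = inhibition above 30.3% in the primary screen of four-compound pools, then above 30% when the compound was retested; inconclusive = passed the primary limit but could not be retested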;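 note: compounds exposed to preformed 24 h biofilms for 48 h; 0% = untreated biofilm control and 100% = clotrimazole plus chlorhexidine kill blank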
#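 Test system: C. albicans biofilms. Buffer or medium: RPMI/MOPS medium, pH 7.0. Timing: 48 h compound exposure at 37 °C. Technique: Alamar Blue fluorescence. Evaluation: percent inhibition of biofilm viability.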
# RGS16-Gao HTS = modulators of RGS16 binding to Galphao, primary screen, biochemical, human proteins, multiplexed bead flow cytometry. Regulator of G-protein signaling 16 (Homo sapiens) + Guanine nucleotide-binding protein …. bead-based flow cytometry RGS16-Galphao binding, fluorescence; actives lie on both sides. binding response (% of control), % at 10 µM. 220,000 compounds, 0.38% hits. AID 1441, 2008;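 note: Galphao activated by GDP with aluminum fluoride before binding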
# Target sequence (O15492 whole entry, looked up): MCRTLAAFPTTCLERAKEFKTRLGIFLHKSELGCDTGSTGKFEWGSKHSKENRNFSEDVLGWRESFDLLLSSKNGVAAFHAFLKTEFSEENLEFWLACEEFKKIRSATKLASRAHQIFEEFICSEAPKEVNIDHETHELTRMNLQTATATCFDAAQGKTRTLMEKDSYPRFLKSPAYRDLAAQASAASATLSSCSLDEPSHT
# Target sequence (P09471 whole entry, looked up): as the sequence (P09471 whole entry, looked up) above
# RGS4-Gao HTS = modulators of RGS–Galpha-o binding, primary screen, biochemical, multiplexed beads, flow cytometry, RGS4/7/8/16/19; shares compounds with RGS16-Gao HTS; AID 1504, 2009; RGS4–Galpha-o binding response, % at 10 µM; multiplexed bead flow cytometry; 1,600 compounds, 99% hits;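 note: fluorescently labeled Galpha-o bound to GDP with aluminium fluoride binding biotinylated RGS beads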
# Avidin counter = disruption of biotin probe capture by avidin, counter-screen for RGS protein interaction modulators, biochemical, flow cytometry, bead-based | shares compounds with RGS16-Gao HTS | 1,700 tested, under 10 active | streptavidin beads, fluorescein-biotin binding | inhibition, % at 10 µM;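 active = inhibition above 50%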;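 note: median green fluorescence of gated singlet beads compared with DMSO control wells; 0% = DMSO wells and 100% = complete loss of bead fluorescence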
# RGS8-Gao confirm = RGS8-Galphao binding modulators, confirmation, biochemical, multiplexed bead flow cytometry, single concentration; shares compounds with RGS16-Gao HTS; bead-based flow cytometry RGS8-Galphao binding, fluorescence; actives lie on both sides; binding response (% of control), % at 10 µM; 1,700 compounds, 3% hits; AID 1836, 2009; in the data active = binding response below about 72% or above about 130%; inactive = in between;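 note: Galphao activated as GDP AlF4 complex before binding bead RGS8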
# RGS7-Gao confirm = RGS7-Galphao binding modulators, confirmation, biochemical, multiplexed bead flow cytometry, single concentration | bead-based flow cytometry RGS7-Galphao binding; actives lie on both sides | response (percent of control binding), % at 10 µM | 1,700 compounds, 7.8% hits | shares compounds with RGS16-Gao HTS | AID 1837, 2009; in the data active = response below about 75% or above about 130%; inactive = in between;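 note: fluorescent Galphao activated with GDP and aluminum fluoride binding bead-coupled RGS7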
# RGS16-Gao single = modulators of RGS16-Galphao protein binding, confirmation, biochemical, single concentration, multiplexed bead flow cytometry; shares compounds with RGS16-Gao HTS; bead-based flow cytometry; actives lie on both sides; response (% of control binding), % at 10 µM; 1,700 compounds, 4% hits; AID 1838, 2009; in the data active = response below about 74% or above about 130%; inactive = in between;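 note: Galphao activated as the GDP aluminium fluoride complex binding bead-coupled RGS16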
# RGS4-Gao single = modulators of RGS4-Galphao protein binding, confirmation, biochemical, single concentration, multiplexed bead flow cytometry; shares compounds with RGS16-Gao HTS; actives lie on both sides; binding response (% of control), % at 10 µM; 1,700 compounds, 4% hits; AID 1840, 2009; in the data active = binding response below about 74% or above about 130%; inactive = in between
# RGS19-Gao conf = regulators of RGS19-Galphao binding, confirmation, biochemical, single point, multiplexed bead flow cytometry; bead-based flow cytometry RGS19-Galphao binding; actives lie on both sides; AID 1841, 2009; 1,700 compounds, 5% hits; response (percent of control binding), % at 10 µM; shares compounds with RGS16-Gao HTS; in the data active = response below about 50% or above about 160%; inactive = in between;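 note: 100% = no compound control and 0% = blank background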
# An asterisk follows results filed as active; ? = inconclusive; nt = no result given; + = active, no number; [ ] = another dose, or the depositor's remark. Shown are actives, neighbours in structure and some others; about 0.74% of the full set was active somewhere. Unless noted, the rule behind the calls is not given here.
SMILES,RGS8-Gao reg,RGS7-Gao reg,RGS4-Gao reg,Biofilm kill mix,RGS16-Gao HTS,RGS4-Gao HTS,Avidin counter,RGS8-Gao confirm,RGS7-Gao confirm,RGS16-Gao single,RGS4-Gao single,RGS19-Gao conf
Cc1ccc(OCCN2C(=O)c3ccccc3C2=O)c(C)c1,100,92,90,nt,89,nt,nt,nt,nt,nt,nt,nt
CCNC(=S)N(Cc1ccc(OC)cc1)C1CC(=O)N(c2ccc(OCC)cc2)C1=O (stereo unspecified),nt,nt,nt,nt,nt,nt,0,102,108,107,103,99
O=[N+]([O-])c1cc(C(F)(F)F)c(Cl)cc1N1CCN(CCO)CC1,102,100,103,21,99,nt,nt,nt,nt,nt,nt,nt
O=C1CC(=O)N2N=C(c3ccc([N+](=O)[O-])cc3)SC2=N1,98,93,99,3,87,nt,nt,nt,nt,nt,nt,nt
NC(N)=NC(N)=Nc1ccc(SC(F)(F)F)cc1,72,97,101,5,16*,101*,0,101,100,102,100,100
O=C(COC(=O)c1ccccc1)NCc1cccs1,103,102,104,11,108,nt,nt,nt,nt,nt,nt,nt
Cc1cc2c3c(ccc(C)c3n1)N=CN2c1ccccc1,nt,nt,nt,nt,nt,nt,0,100,80,92,92,87
O=C(COC(=O)c1sc2ccccc2c1Cl)NCC1CCCCC1,99,104,100,6,105,nt,nt,nt,nt,nt,nt,nt
Cc1ccccc1NC(=S)NCc1cccn1C,124,100,97,15,178*[activator],97*,-4,102,106,104,106,112
CSCCC(NS(=O)(=O)c1ccc(F)cc1)C(=O)NCc1ccc(S(N)(=O)=O)cc1 (stereo unspecified),100,?,100,13,104,nt,nt,nt,nt,nt,nt,nt
O=C(CNC(=O)c1ccccc1)Nc1cccc(C(F)(F)F)c1,193*[activator],845*[activator],762*[activator],16,+[activator],nt,3,95,72*,85,83,64
COc1ccc(C2(NC(C)=O)CCN(C(=O)c3ccco3)CC2)cc1,90,93,88,nt,29,nt,nt,nt,nt,nt,nt,nt
Cc1cc(NC(=O)CCC(=O)N(c2ccc(F)cc2)C(C(=O)NC2CCCC2)c2ccc(C)o2)no1 (stereo unspecified),99,99,101,35,102,nt,nt,nt,nt,nt,nt,nt
Cc1cc(=O)oc2cc(Oc3ncccc3[N+](=O)[O-])ccc12,98,88,94,11,98,nt,nt,nt,nt,nt,nt,nt
CCOC(=O)c1c(NC(=O)CSC(=S)N2CCOCC2)sc(C)c1C,99,99,104,11,105,nt,nt,nt,nt,nt,nt,nt
CC(=O)Nc1ccc(S(=O)(=O)N2CCN(CC3CC4C=CC3C4)CC2)cc1 (stereo unspecified),102,101,109,3,109,nt,nt,nt,nt,nt,nt,nt
COc1ccc(Cn2c(CCC(=O)Nc3ccc(C)cc3)nc3cccnc32)cc1,101,111,156*[activator],nt,154,nt,0,102,99,95,97,69
CC(=O)c1ccc(NC(=O)C(C)N2CCN(C/C=C/c3ccccc3)CC2)cc1 (stereo unspecified),107,151*[activator],162*[activator],-9,154,nt,-1,108,112,113,108,105
CC(/C=N/n1c(-c2ccc(C)cc2)n[nH]c1=S)=C\c1ccco1,99,105,96,13,105,nt,nt,nt,nt,nt,nt,nt
CCCn1nnc(NC(=O)c2cc3ccccc3o2)n1,100,101,100,nt,102,nt,nt,nt,nt,nt,nt,nt
CC(/C=N/n1c(-c2ccco2)n[nH]c1=S)=C\c1ccco1,62,76,73,-2,-3.8*,73*,-1,95,104,92,96,94
O=C(NNC(=O)C1CC2CCC1C2)c1sc2ccccc2c1Cl (stereo unspecified),101,166*[activator],109,1,103,109*,-2,101,102,104,103,106
COc1ccc(NC(=O)CCCn2c(=O)oc3ccccc32)cc1Cl,71,89,88,4,8.8*,88*,nt,nt,nt,nt,nt,nt
O=C(NCc1cccnc1)c1ccc(COc2ccc(Cl)cc2Cl)o1,99,99,101,18,101,nt,nt,nt,nt,nt,nt,nt
Cc1c(Cl)cccc1NC(=S)NC(=O)CCN1C(=O)c2ccccc2C1=O,62,47*,49*,-9,61,nt,0,108,104,111,106,106
COc1cc(C(=O)OC(C)CN2CCCC2)cc(OC)c1OC (stereo unspecified),49*,44*,47*,nt,42,nt,0,105,105,111,107,118
NS(=O)(=O)c1ccc(CNC(=O)/C=C/c2ccco2)cc1,94,?,98,18,97,nt,-2,91,93,95,96,85
COc1cc(/C=N/Nc2nc3ccccc3s2)cc([N+](=O)[O-])c1O,nt,nt,nt,17,nt,nt,-3,96,96,95,101,91
C=CCn1c(Cc2c[nH]c3ccccc23)nnc1SCC(=O)NCc1ccccc1,54*,42*,47*,nt,38,nt,-1,101,103,100,103,106
